Screens from PubChem BioAssay.
Most compounds without a hit are left out; they make up all but 3.7% or so of the library.
EBI2 block – antagonists of human EBI2 receptor. P32249. EBI2 beta-arrestin recruitment, luminescence, 7a,25-OHC stimulated. inhibition, % at 5 µM. 360,000 compounds, 0.81% hits; in the data active = inhibition above about 38%;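 also: enzyme fragment complementation signal reports receptor beta-arrestin coupling in cells; 0% = agonist plus DMSO wells and 100% = wells without agonist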
MC4R antag cAMP – blocks human MC4R cAMP signaling. P32245. MC4R-expressing cells, MTII-stimulated cAMP, LANCE TR-FRET. inhibition, % at 6.5 µM. 360,000 compounds, 0.48% hits;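 active = inhibition above its plate's cutoff, the mean of tested wells on that plate plus 3 SD, cut at about 29% in these data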;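 also: 0% = Melanotan II alone and 100% = Melanotan II plus saturating MCL0020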
Target sequence (P32245 whole entry, looked up): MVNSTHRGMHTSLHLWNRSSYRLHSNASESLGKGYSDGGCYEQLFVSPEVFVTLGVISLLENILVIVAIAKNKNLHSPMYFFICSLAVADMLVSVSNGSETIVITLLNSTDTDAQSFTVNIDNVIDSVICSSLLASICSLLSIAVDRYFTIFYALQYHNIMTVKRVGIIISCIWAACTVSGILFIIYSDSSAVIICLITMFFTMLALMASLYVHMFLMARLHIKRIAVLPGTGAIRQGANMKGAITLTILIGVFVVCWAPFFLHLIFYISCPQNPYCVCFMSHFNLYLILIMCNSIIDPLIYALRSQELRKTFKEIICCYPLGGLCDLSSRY
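Assay system: U2OS-MC4R stable cell line; Also added: Melanotan II; Technique: Eu-cAMP/anti-cAMP TR-FRET, emission 671 nm; Times: 30-min compound, 1-h challenge, 1-h detection, room temperature.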
MC4R barr agon – activates human MC4R beta-arrestin recruitment; U2OS MC4R beta-arrestin complementation, luminescence; percent of melanotan II response, DMSO zero; activation, % at 8.9 µM; 360,000 compounds, 0.98% hits; AID 540308;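 active = activation above a per-plate cutoff, the mean activation of sample wells on that plate plus 3 SD, cut at about 8% in these data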
Myeloid diff 2 – compounds promoting myeloid differentiation; 360,000 compounds, 1% hits; ER-HoxA9 myeloid progenitors, lysozyme-GFP differentiation, flow cytometry; calls only at 10 µM;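 active = normalized GFP-positive differentiation at or above the plate's own cutoff, the solvent-only control mean plus 3 SD; inconclusive = no clear call, values can overlap the other calls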;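 also: cells exposed to compound for four days before flow analysis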
Granule exo inh – blocks lytic granule exocytosis; TALL-104 LAMP-1 surface exposure, flow cytometry; cells stimulated with thapsigargin and PMA; inhibition, % at 10 µM; 360,000 compounds, 0.66% hits; AID 651702;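 active = inhibition above about 55%, limit read from the data; inconclusive = no clear call, values can overlap the other calls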
MC4R barr ag – human MC4R beta-arrestin agonism confirmation | shares compounds with MC4R barr agon | activation, % at 8.9 µM | U2OS MC4R beta-arrestin recruitment, luminescence; scaled DMSO 0%, Melanotan II 100% | 2,400 compounds, 31% hits;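 active = mean activation across replicates above the hit cutoff set in the earlier primary screen, cut at about 8% in these data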
MOR DOR agonist – counter-screen for MC4R agonists: agonists of mu-delta opioid heterodimer; shares compounds with MC4R barr agon; U2OS PathHunter beta-arrestin, beta-gal luminescence; percent of deltorphin B response, DMSO zero; activation, % at 9.2 µM; 2,400 compounds, 5.8% hits;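 active = mean activation across replicates exceeds the hit threshold derived in the earlier primary screen, cut at about 18% in these data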;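 also: 100% = deltorphin B at 0.9 µM final and 0% = DMSO alone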
Numbers without * were called inactive; i = inactive; ? = inconclusive; nt = no result shown; + = active, no number.

SMILES	EBI2 block	MC4R antag cAMP	MC4R barr agon	Myeloid diff 2	Granule exo inh	MC4R barr ag	MOR DOR agonist
CCOC(=O)c1cccc(Nc2nc(-c3cccnc3)nc3ccccc23)c1	8	5	12*	+	0	6	7
C#CCn1c(=NC(=O)c2ccc(Cl)s2)sc2cccc(OC)c21	4	9	15*	i	-14	6	2
CCCCn1c(N)c(N(CCC(C)C)C(=O)C2CCCC2)c(=O)[nH]c1=O	-14	9	6	i	6	nt	nt
O=C(CCn1cccc1)Nc1ccc(OC(F)(F)F)cc1	-18	0	-4	i	0	nt	nt
CCOC(=O)N/N=C(\C)c1ccc(C)c([N+](=O)[O-])c1	-4	15	-1	i	6	nt	nt
CC1(C)Cc2c(c(N3CCOCC3)nc3snc(NC(=O)c4ccccc4)c23)CO1	-8	5	1	i	3	nt	nt
Cc1cccc(C)c1OC(=O)CSc1nnc(-c2ccccc2O)o1	15	3	54*	i	3	8.2*	4
COc1ccccc1N1CCN(S(=O)(=O)CCNC(=O)C(C)Oc2ccccc2)CC1 (centres undefined)	-7	8	-1	i	-2	nt	nt
O=C(Cn1nnc(-c2ccc(F)cc2)n1)NC(=O)NC1CCCCC1	-5	5	9.7*	i	2	2	5
O=C(/C=C\c1ccc2c(c1)OCO2)CC1(O)C(=O)Nc2ccccc21 (centres undefined)	9	2	-1	i	-3	nt	nt
COc1cccc(C2(c3cccc(OC)c3)CC2C(=O)Nc2cccc3ccccc23)c1 (centres undefined)	19	10	9.6*	i	-10	1	4
CC1=C(C(=O)N2CCOCC2)CC(CC(=O)NC2CCCC2)C(=O)N1Cc1ccc(F)cc1 (centres undefined)	-8	-2	0	i	2	nt	nt
CCC(=O)Nc1sc(C(=O)Nc2ccccc2OC)c(C)c1C(=O)OC	4	5	11*	i	6	3	3
Cc1ccn(CC(=O)N2CCCC(N3CCN(c4cccc(Cl)c4)CC3)C2)n1 (centres undefined)	-8	1	-3	i	-2	nt	nt
COc1cc(NC(=O)c2cccs2)c(OC)cc1NC(=O)CCC(=O)Nc1ccc(C)cc1	12	12	13*	i	-5	3	1
CCCNc1c(NS(=O)(=O)c2ccc(C(C)(C)C)cc2)c(=O)oc2ccccc12	-33	5	11*	i	-1	2	6
O=C(Nc1cc(C(F)(F)F)ccc1N1CCOCC1)c1cn2ccccc2n1	13	-1	12*	i	-7	-1	3
CCCCCc1ccc(OCCC[n+]2ccccc2)c(CCCCC)c1	12	18	15*	i	0	4	8
CCC(=O)NC(Nc1sc2c(c1C(=O)OC)CCC2)C(Cl)(Cl)Cl (centres undefined)	24	21	7	i	1	nt	nt
CC(=O)c1cccc(NC(=O)c2cc(S(=O)(=O)N3CCOCC3)cs2)c1	-4	2	-3	i	2	nt	nt
NC[C@H](Cc1ccccc1)NCCCCC1CCCCC1	-9	6	2	i	10	nt	nt
CN1/C(=C\C(=O)c2cccs2)C(C)(C)c2ccccc21	-1	5	0	i	2	nt	nt
COc1ccc(CNC(=O)CCCCCn2c(SCC#N)nc3cc4c(cc3c2=O)OCO4)cc1	11	8	19*	i	-2	-2	3
CC(NC(=O)CN1C(=O)NC2(CCc3ccccc32)C1=O)c1ccc2c(c1)OCCO2 (centres undefined)	-7	-3	-2	i	-12	nt	nt
CCOC(=O)c1c(C)[nH]c(C(=O)Cn2nnc(-c3ccccc3)n2)c1C	4	2	13*	i	0	2	9
COc1cc(/C=C2\CC/C(=C\c3cc(OC)c(O)c(OC)c3)C2=O)cc(OC)c1O	23	-8	21*	nt	-1	56*	35*
O=C(COc1ccc(-n2cnnn2)cc1)Nc1cc(Cl)cc(Cl)c1	8	0	17*	?	-1	5	8
